Screening results from PubChem.
Shown are actives, neighbours in structure and some others; about 2% of the full set was active somewhere.
TROY signal inh: inhibitors of TROY-driven NF-kB signaling, primary screen, Q293 LMP1-TROYcd cells, NF-kB luciferase, uHTS; 360,000 tested, 0.98% active; Q293 LMP1-TROYcd NF-kB luciferase reporter, 4 h; AID 1347056, 2019; inhibition, % at 10 µM;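 active = compounds whose plate-normalised and pattern-corrected inhibition of the luciferase reporter signal at the single screening dose is 50% or more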
LMP1 NFkB inh: EBV LMP1-driven NF-kappaB luciferase reporter inhibitors, primary screen, cell-based, luminescence, single point | inhibition, % at 12.5 µM | 350,000 tested, 0.69% active | LMP1-induced NF-kappaB luciferase reporter cells; in the data active = inhibition above about 41%;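 note: 0% = neutral control wells and 100% = reference inhibitor control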
NR2E3 ag-1: NR2E3 agonists in two-hybrid cells, primary screen, cell-based, luminescence, CHO-S, Gal4-NCOR/VP16-NR2E3; Photoreceptor-specific nuclear receptor (Homo sapiens), Q9Y5X4; luciferase; inhibition of corepressor binding, % at 3.98 µM; 360,000 tested, 0.35% active;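 active = inhibition above the mean of all tested compounds plus 3 SD, cut at about 70% in these data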;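 note: 0% = DMSO with NR2E3 transfected cells and 100% = cells lacking NR2E3 construct; higher means lower luciferase signal from less NR2E3 corepressor binding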
Target sequence (Q9Y5X4 whole entry, looked up, the tested form may be a part): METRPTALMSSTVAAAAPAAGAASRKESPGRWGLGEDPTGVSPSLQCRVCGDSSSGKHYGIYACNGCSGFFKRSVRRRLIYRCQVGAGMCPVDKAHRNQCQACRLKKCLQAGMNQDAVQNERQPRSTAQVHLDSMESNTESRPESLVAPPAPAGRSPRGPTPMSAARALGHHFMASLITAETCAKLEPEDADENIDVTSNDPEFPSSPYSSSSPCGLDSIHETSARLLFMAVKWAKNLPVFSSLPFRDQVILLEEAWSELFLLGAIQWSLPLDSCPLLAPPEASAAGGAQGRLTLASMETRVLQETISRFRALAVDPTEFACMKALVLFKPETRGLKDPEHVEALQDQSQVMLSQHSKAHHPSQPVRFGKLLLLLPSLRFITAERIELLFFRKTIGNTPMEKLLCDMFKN
HIF activator: HIF pathway transcriptional activators, primary screen, cell-based, U2OS HRE-luciferase, luminescence; activation, % at 7.5 µM (by protocol); U2OS HRE-luciferase reporter; normalized: DMSO 0%, desferrioxamine 100%; 300,000 tested, 0.32% active; AID 1910, 2009;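 active = mean activation of at least 10% of the iron chelator positive control signal, with at least half of replicates also reaching 10%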
NR2E3 ag-2: inhibitors of NR2E3-RetCOR corepressor binding, primary screen, NR2E3 agonist project, biochemical, TR-FRET, GST-NR2E3, biotin-RetCOR. inhibition of corepressor binding, % at 4.78 µM. 1536-well. Photoreceptor-specific nuclear receptor (Homo sapiens), Q9Y5X4. AID 2300, 2010. 320,000 tested, 0.12% active;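 active = percent inhibition above the cutoff of mean plus 3 SD of all tested compounds, set per screening campaign, cut at about 20% in these data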;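 note: 0% = DMSO wells and 100% = biotin wells as full block of FRET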
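Material – GST-tagged NR2E3 plus biotinylated RetCOR corepressor · Quantity – NR2E3 fusion 1.35 nM · Times – 5 h incubation at 4 °C · Medium – pH 7.5 Tris-based buffer · Technique – TR-FRET, Eu(K)-anti-GST donor, streptavidin-D2 acceptor, ex 340, em 617/671 nm · Benchmarks – high control biotin, low control 0.6% DMSO · Format – 1536-well plates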
Starred values were filed as active, the others as inactive; nt = not tested or not shown.

SMILES	TROY signal inh	LMP1 NFkB inh	NR2E3 ag-1	HIF activator	NR2E3 ag-2
CN(c1ccccc1)c1ccc(/C=C/[N+](=O)[O-])cc1	89*	18	-11	-4	0
COc1cccc(C(=O)O)c1OS(=O)(=O)c1ccc(C)cc1	10	-6	-33	nt	nt
COc1cccc(-c2cnc(C(O)c3cccc(F)c3)[nH]2)c1 (configuration not stated)	52*	nt	-48	nt	nt
O=C(NCC1CCCO1)C(=O)N/N=C/c1c(F)cccc1Cl (configuration not stated)	6	-2	-4	-1	2
Cc1ccc2cc(/C=N/NC(=O)c3ccccc3O)c(Cl)nc2c1	65*	4	-12	0	-5
CCCNC(=O)C1(C)CCN(Cc2ccc(C)c3ccccc23)C1 (configuration not stated)	9	nt	-38	nt	nt
COc1ccc(C)cc1S(=O)(=O)Nc1cc2c3c(c1)CCN3C(=O)CC2	-11	2	-8	1	3
Cc1ccc(NC(=O)c2cnn(-c3ccccc3)c2C)cc1C	63*	8	-120	-5	5
O=C(CCN1C(=O)/C(=C/c2cccs2)SC1=S)Nc1cccc(O)c1	54*	-1	14	0	4
O=C(Nc1ccc2ccccc2c1)c1ccc(Cl)cc1	-18	-50	-161	-19	4
O=C(O)C1=C[C@@H](c2ccc(Br)cc2)C[C@@H](OCCCCO)O1	1	2	-8	0	-1
CCCCCCCCSc1nnc(/N=C/N(C)C)s1	3	10	-1	0	-1
CCCCC(CC)CN=C(N)NC(N)=NCCCCCCN=C(N)NC(N)=NCC(CC)CCCC (configuration not stated)	71*	12	90*	nt	-1
CC[C@]1(c2ccccc2OC)ON(c2ccccc2C(F)(F)F)C1=O	nt	nt	nt	nt	3
COC(=O)CCN1CCc2cc(N=Nc3ccc([N+](=O)[O-])cc3)ccc21	53*	9	-6	2	1
Oc1c(C(Nc2cccc(C(F)(F)F)c2)c2ccncc2)ccc2cccnc12 (configuration not stated)	-28	53*	-24	24*	1
CC(C)N(C(=O)CN1C(=O)NC(c2ccccc2)(c2ccccc2)C1=O)C(C)C	-3	1	3	0	0
COc1ccc(NC(C)=O)cc1S(=O)(=O)N1CC=C(c2ccccc2)CC1	11	9	12	nt	nt
O=C1/C(=C\c2ccco2)SC(=S)N1C1CCCCC1	nt	nt	nt	-1	-5
CC(=O)c1cccc(NC(=S)Nc2cccc3ccccc23)c1	57*	-13	-43	4	-2
O=[N+]([O-])c1ccc(N2CCCC2)c([N+](=O)[O-])c1	-2	-2	-12	nt	nt
Cc1cc(-c2ccccc2)nc2oc3c(c12)NC(=O)CN(c1ccccc1)C3=O	4	-1	-11	0	-1
COc1ccc(N/N=C/c2c(C(=O)O)ccc3ccccc23)cc1	13	69*	-24	50*	-1
O=C(CC1OC(=O)c2ccccc21)Nc1cc(Cl)ccc1N1CCCC1 (configuration not stated)	-2	0	-22	-1	-4
Cc1ccc2oc(C(=O)Nc3ccc(S(=O)(=O)Nc4onc(C)c4C)cc3)c(C)c2c1	-20	66*	-10	1	1
SMILES	TROY signal inh	LMP1 NFkB inh	NR2E3 ag-1	HIF activator	NR2E3 ag-2
COC(=O)c1cccc(-c2ccc(C(c3c(C)[nH][nH]c3=O)c3c(C)[nH][nH]c3=O)o2)c1	82*	17	-27	0	4
COCC(C)n1c(C)cc(C(=O)COC(=O)CNC(=O)c2ccccc2)c1C (configuration not stated)	22	2	-11	1	5
Cc1cccc(CC(=O)NCC2CCCCC2)c1	-42	-14	-47	1	5
CCN(CC(=O)NCc1ccc(Cl)cc1)C(=O)c1cnc(Cl)c(Cl)c1	9	-5	0	-1	3
S=C(NN=Cc1ccccn1)N(Cc1ccccn1)Cc1ccccn1	-8	8	2	nt	nt
Cc1cc(Cl)ccc1OCC(=O)NNC(=O)C1CCN(c2ncnc3sc(C)c(C)c23)CC1	72*	7	-1	nt	2
O=c1[nH]c(=S)[nH]c2c1C(c1ccc(Cl)cc1)OC(C1CCCCC1)C2 (configuration not stated)	20	nt	-32	nt	nt
CC(=NNC(=S)N1CCCCCC1)c1cccc2cccnc12	-12	52*	-6	nt	nt
